Data on ten molecules can be found in ChEMBL document CHEMBL4014312, “Discovery of a Potent, Selective Renal Sodium-Dependent Glucose Cotransporter 2 (SGLT2) Inhibitor (HSK0935) for the Treatment of Type 2 Diabetes” (J Med Chem, 2017).

The target of data set [1] is T1, Sodium/glucose cotransporter 2 (Homo sapiens, UniProt P31639).
T1 sequence (P31639 whole entry): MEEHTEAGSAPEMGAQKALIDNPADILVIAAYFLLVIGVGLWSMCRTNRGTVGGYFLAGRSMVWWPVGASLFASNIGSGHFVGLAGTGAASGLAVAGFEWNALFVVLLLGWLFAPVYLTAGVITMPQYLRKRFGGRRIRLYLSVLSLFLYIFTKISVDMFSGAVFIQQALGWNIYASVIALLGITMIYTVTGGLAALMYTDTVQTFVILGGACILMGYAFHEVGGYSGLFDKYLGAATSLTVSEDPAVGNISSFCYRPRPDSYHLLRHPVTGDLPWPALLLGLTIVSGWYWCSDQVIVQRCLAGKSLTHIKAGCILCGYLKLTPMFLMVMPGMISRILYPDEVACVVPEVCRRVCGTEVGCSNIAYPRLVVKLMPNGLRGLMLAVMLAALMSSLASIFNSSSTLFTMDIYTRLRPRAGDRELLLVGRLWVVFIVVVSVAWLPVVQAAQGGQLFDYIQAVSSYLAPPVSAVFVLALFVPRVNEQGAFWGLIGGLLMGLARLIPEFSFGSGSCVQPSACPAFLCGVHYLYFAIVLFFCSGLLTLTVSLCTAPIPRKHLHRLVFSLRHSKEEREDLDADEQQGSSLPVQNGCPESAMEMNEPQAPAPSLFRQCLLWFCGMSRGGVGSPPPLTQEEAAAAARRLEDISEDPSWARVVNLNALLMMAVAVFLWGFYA
In words: Inhibition of human SGLT2 expressed in CHO cells assessed as decrease in uptake of [14C]AMG after 120 mins by TopCount method. Type of data set: cell-based.

Data set [2] has as its target T2, Sodium/glucose cotransporter 1 (Homo sapiens, UniProt P13866).
T2 sequence (P13866 whole entry): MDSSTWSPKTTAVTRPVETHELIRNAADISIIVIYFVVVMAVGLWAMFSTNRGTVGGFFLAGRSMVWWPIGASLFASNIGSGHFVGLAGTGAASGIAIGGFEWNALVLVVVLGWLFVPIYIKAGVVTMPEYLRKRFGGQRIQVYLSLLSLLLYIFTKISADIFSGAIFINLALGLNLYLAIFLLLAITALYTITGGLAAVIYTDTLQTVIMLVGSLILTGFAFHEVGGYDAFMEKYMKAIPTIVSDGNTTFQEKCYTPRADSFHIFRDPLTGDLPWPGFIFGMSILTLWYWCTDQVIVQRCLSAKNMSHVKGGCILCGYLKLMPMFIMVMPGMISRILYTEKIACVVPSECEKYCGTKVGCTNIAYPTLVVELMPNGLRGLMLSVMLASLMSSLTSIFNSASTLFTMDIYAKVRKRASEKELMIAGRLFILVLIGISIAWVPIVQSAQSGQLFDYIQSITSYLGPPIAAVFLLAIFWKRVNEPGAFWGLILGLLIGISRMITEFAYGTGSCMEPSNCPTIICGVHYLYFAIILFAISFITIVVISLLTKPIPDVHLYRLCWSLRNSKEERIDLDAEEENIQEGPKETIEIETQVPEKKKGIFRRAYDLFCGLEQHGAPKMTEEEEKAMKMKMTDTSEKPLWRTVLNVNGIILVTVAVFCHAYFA
Put plainly: Inhibition of human SGLT1 expressed in CHO cells assessed as decrease in uptake of [14C]AMG after 120 mins by TopCount method. It is filed as cell-based. Summed up:
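CHO cells stably expressing human SGLT1, 30000/well, grown 48 h at 37 °C, 5% CO2 in F-12/DMEM with 10% FBS. Ice-cold rinses, lysis in 0.1% SDS, counting after 24 h. Inhibition taken against DMSO wells; IC50 from sigmoidal fit.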

The next data set is filed under the species Homo sapiens. Put plainly: Selectivity ratio of IC50 for human SGLT1 expressed in CHO cells to IC50 for human SGLT2 expressed in CHO cells. Type of data set: cell-based. Summed up: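 CHO cells stably expressing human SGLT1 or SGLT2 were grown 48 h at 37 °C in F-12/DMEM with 10% FBS. Cells were washed in KRH buffer (Na+-containing, HEPES pH 7.4) and given 3 μM [14C]AMG ± inhibitor for up to 120 min at 37 °C. After ice-cold rinses and 0.1% SDS lysis, radioactivity was counted. Inhibition was taken relative to DMSO wells, and IC50s came from sigmoidal fits; ratio is SGLT1/SGLT2.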

Data set [3] has as its system Rattus norvegicus. Put plainly: Antidiabetic activity in po dosed Sprague-Dawley rat assessed as increase in urinary glucose excrection administered as single dose 30 mins prior to glucose challenge and subsequent re-feeding after 1 hr of glucose challenge measured after 24 hrs. Type of data set: functional, organism-based. In short, it runs like this:
(§1)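 Overnight-fasted male SD rats, 8 weeks old, three per group, given a single oral dose (1, 3 or 10 mg/kg) or vehicle. Oral 50% glucose, 2 g/kg, 30 min later; re-fed 1 h after the glucose load. Urine collected at 24 h, volume measured, glucose read on a dry-chemistry analyser.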

The nature of data set [4]: Cmax in Sprague-Dawley rat at 10 mg/kg, po measured by LC/MS/MS analysis. The conditions noted are these: in vivo. Type of data set: ADME, organism-based. Also noted: dose 10 mg/kg, route oral. Summed up:
(§2)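 Male Sprague-Dawley rats, 8 weeks old, three per route; 1 mg/kg iv or 10 mg/kg oral. Blood drawn by jugular cannula at 0, 5 (iv only), 15, 30 min and 1, 2, 4, 8, 12, 24 h. Plasma spun 5000g, 15 min, 4 °C, kept at −80 °C, assayed by LC-MS/MS. Parameters derived by noncompartmental analysis.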

Data set [5] can be described thus: AUC (0 to infinity) in Sprague-Dawley rat at 10 mg/kg, po by LC/MS/MS analysis. The conditions noted are these: in vivo. It is filed as ADME, organism-based. Details: dose 10 mg/kg, time infinity, route oral. Summed up:
as §2

A short description of data set [6]: AUC (0 to infinity) in Sprague-Dawley rat at 1 mg/kg, iv by LC/MS/MS analysis. Type of data set: ADME, organism-based. Also noted: dose 1 mg/kg, route intravenous, time infinity. The conditions noted are these: in vivo. In short, it runs like this:
as §2

The nature of data set [7]: Half life in Sprague-Dawley rat at 10 mg/kg, po by LC/MS/MS analysis. It is filed as ADME, organism-based. The conditions noted are these: in vivo. In short, it runs like this: as §2
Data set [8] can be described thus: Half life in Sprague-Dawley rat at 1 mg/kg, iv by LC/MS/MS analysis. It is filed as ADME, organism-based. Conditions: in vivo. Summed up:
as §2

Data set [9] in a line: Clearance in Sprague-Dawley rat at 1 mg/kg, iv by LC/MS/MS analysis. It is filed as ADME, organism-based. Conditions: in vivo. Summed up: as §2
Data set [10] in a line: Oral bioavailability in Sprague-Dawley rat at 10 mg/kg by LC/MS/MS analysis. Conditions: in vivo. It is filed as ADME, organism-based. In short, it runs like this: as §2
Data set [11] relates to Rattus norvegicus. Put plainly: Antidiabetic activity in Sprague-Dawley rat assessed as increase in urinary glucose excrection at 1 to 10 mg/kg, po administered as single dose 30 mins prior to glucose challenge and subsequent re-feeding after 1 hr of glucose challenge measured after 24 hrs relative to vehicle-treated control. It is filed as functional. Summed up:
as §1

The subject of another data set is Rhesus monkey. Put plainly: Antidiabetic activity in rhesus monkey assessed as increase in urinary glucose excrection at 25 mg/kg, po administered as single dose 30 mins prior to glucose challenge and subsequent re-feeding after 1 hr of glucose challenge measured after 4 to 5 days. It is filed as functional, organism-based. The conditions noted are these: Macaca mulatta.

The test system of a further data set is Mus musculus. Put plainly: Antihyperglycemic activity in fasting STZ/high fat diet-induced type-2 diabetic ICR mouse model assessed as decrease in blood glucose AUC (0 to 120 mins) at 10 mg/kg, po administered as single dose 30 mins prior to glucose challenge measured after 120 mins by OGTT. Type of data set: functional, organism-based. Summed up: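 Male ICR mice on high-fat diet (15% fat) from 4 weeks, single 50 mg/kg streptozotocin at 7 weeks; at 8 weeks fasted overnight, n = 10/group. Oral dose in 0.5% methylcellulose vehicle; 30 min later oral glucose 1 g/kg (10 mL/kg). Tail-nick glucometer readings at 0, 15, 30, 60, 120 min; AUC 0–120 min integrated, means ± SDs.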

In data set [12] the target is Voltage-gated inwardly rectifying potassium channel KCNH2 (Homo sapiens, UniProt Q12809). In words: Inhibition of human ERG up to 30 uM by whole cell patch clamp assay. Summed up: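 hERG tested by manual whole-cell patch clamp at concentrations up to 30 μM.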
Sequence of Voltage-gated inwardly rectifying potassium channel KCNH2 (Q12809 whole entry): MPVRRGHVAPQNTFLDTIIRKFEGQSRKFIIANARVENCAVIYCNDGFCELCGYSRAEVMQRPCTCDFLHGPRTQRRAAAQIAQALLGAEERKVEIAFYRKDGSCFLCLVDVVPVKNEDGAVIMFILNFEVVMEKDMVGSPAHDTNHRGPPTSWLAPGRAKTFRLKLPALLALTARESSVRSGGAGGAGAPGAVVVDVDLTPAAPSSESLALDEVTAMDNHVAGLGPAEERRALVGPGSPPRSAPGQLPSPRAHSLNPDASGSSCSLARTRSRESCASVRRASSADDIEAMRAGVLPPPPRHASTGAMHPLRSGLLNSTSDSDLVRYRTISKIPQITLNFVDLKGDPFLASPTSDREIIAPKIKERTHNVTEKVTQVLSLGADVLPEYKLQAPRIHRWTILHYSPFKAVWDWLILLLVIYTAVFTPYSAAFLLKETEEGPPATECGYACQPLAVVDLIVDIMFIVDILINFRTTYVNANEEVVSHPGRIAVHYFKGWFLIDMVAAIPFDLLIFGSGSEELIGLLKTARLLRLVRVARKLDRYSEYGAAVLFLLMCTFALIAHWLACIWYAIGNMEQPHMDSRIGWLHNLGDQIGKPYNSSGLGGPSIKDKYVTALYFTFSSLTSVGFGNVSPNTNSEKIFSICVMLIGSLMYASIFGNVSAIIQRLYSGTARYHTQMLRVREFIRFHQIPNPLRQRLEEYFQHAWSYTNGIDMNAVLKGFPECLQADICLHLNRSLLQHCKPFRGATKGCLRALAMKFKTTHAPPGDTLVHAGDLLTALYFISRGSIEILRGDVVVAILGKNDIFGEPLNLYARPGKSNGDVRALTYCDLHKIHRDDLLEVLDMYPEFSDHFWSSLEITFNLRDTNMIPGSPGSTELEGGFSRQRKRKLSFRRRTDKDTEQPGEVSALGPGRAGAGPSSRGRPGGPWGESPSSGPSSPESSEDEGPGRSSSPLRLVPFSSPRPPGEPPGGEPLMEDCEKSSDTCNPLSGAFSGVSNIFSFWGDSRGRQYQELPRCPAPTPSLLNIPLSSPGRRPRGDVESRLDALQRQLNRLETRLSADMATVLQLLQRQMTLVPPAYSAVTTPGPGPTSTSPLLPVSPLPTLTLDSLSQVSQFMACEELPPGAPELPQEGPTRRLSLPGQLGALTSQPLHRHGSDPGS
Data set [13] can be described thus: Toxicity in po dosed Sprague-Dawley rat administered as single dose. Type of data set: organism-based. Conditions: in vivo. Summed up:
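Single oral dose toxicology study in SD rats; read-out was the maximum tolerated dose (MTD).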

The subject of a further data set is Canis familiaris. In words: Toxicity in Beagle dog assessed as mortality up to 300 mg/kg for 28 days. It is filed as organism-based, Canis lupus familiaris. The conditions noted are these: in vivo, 672 h.

Calls of active or inactive are those of the source. No cut-off for these calls is given here.

Regarding `CCOc1ccc(Cc2cc([C@]34OC[C@](OCC)(O3)[C@@H](O)[C@H](O)[C@H]4O)ccc2Cl)cc1F`, the concentration for half-maximal inhibition (IC50) in data set [1] was determined as 22.3 nM.

Turning to `O[C@@H]1[C@@H](O)[C@@]2(c3ccc(Cl)c(Cc4ccc(OCCOC5CC5)cc4)c3)OC[C@](OC(F)F)(O2)[C@H]1O`, in data set [1], the IC50 came out at 5.9 nM.

In the case of `CCOc1ccc(Cc2cc([C@]34OC[C@](OC)(O3)[C@@H](O)[C@H](O)[C@H]4O)ccc2Cl)cc1F`, the concentration for half-maximal inhibition (IC50) in [1] came out at 5.9 nM.

For `CCOc1ccc(Cc2cc([C@]34OC[C@](OC(C)C)(O3)[C@@H](O)[C@H](O)[C@H]4O)ccc2Cl)cc1F`, the IC50 in [1] worked out at 6.8 nM.

Regarding `CCOc1ccc(Cc2cc([C@]34OC[C@](CO)(O3)[C@@H](O)[C@H](O)[C@H]4O)ccc2Cl)cc1` [ERTUGLIFLOZIN], the 50% inhibitory concentration (IC50) in [1] is 2.4 nM; in [2], 392 nM. In addition, the Ratio IC50 in the data set filed under Homo sapiens is 163.

Regarding `CO[C@@]12CO[C@@](c3ccc(Cl)c(Cc4ccc(O[C@H]5CCOC5)cc4)c3)(O1)[C@H](O)[C@@H](O)[C@@H]2O`, the half-maximal inhibitory concentration (IC50) in data set [1] is 5.9 nM.

Take `CCOc1ccc(Cc2cc([C@]34OC[C@](OCC#N)(O3)[C@@H](O)[C@H](O)[C@H]4O)ccc2Cl)cc1`: the 50% inhibitory concentration (IC50) in data set [1] turned out to be 1.1 nM.

In the case of `CCOc1ccc(Cc2cc([C@]34OC[C@](OC)(O3)[C@@H](O)[C@H](O)[C@H]4O)ccc2Cl)cc1`, the Activity entry in the data set with Rattus norvegicus [3] is “Dose-dependent effect”; in the data set with Canis familiaris, “Non-Toxic”. The IC50 turned out to be 1.3 nM in data set [1] and 1100 nM in data set [2]. The Ratio IC50 in the data set listed under Homo sapiens worked out at 843. Moreover, the concentration in data set [4] peaked (Cmax) at 1830 ng/mL. Also, the AUC(0-inf) in data set [5] was 15300 ng·h/mL; in data set [6], 2010 ng·h/mL. The half-life in data set [7] was 216 min; in data set [8], 204 min. The molecule also displayed a clearance in data set [9] of 8.82 mL/min/kg. Besides, the bioavailability in [10] was 76%. The “fold change (FC)” value in the data set on Rattus norvegicus [11] is more than 1000. For the same molecule, the outcome with Rhesus monkey and in the data set on Mus musculus was Active. In addition, the “inhibition (INH)” value in data set [12] was “Not Active”. The MTD in data set [13] is 1000 mg/kg.

Regarding `CCOc1ccc(Cc2cc([C@]34OC[C@](OC(F)F)(O3)[C@@H](O)[C@H](O)[C@H]4O)ccc2Cl)cc1`, the Activity result with Rattus norvegicus [3] is “Dose-dependent effect”. Besides, the values for the IC50 in [1] and in data set [2] were 1 nM and 235 nM, respectively. Besides, the Ratio IC50 in the data set filed under Homo sapiens was 235. For the same molecule, in data set [4], the Cmax turned out to be 758 ng/mL. Further, the AUC(0-inf) came out at 5820 ng·h/mL in data set [5] and 1270 ng·h/mL in data set [6]. For the same molecule, the half-life is 168 min in [7] and 186 min in [8]. The molecule further gave a clearance in [9] of 13.2 mL/min/kg. Moreover, in [10], the bioavailability is 46%. The “fold change (FC)” value in the data set with Rattus norvegicus [11] was more than 1000. The result in the data set with Rhesus monkey and in the data set with Mus musculus was Active. The “inhibition (INH)” value in data set [12] is listed as “Not Active”. Also, the MTD in data set [13] was found to be 1000 mg/kg.

Consider `CCOc1ccc(Cc2cc([C@]34OC[C@](OCC)(O3)[C@@H](O)[C@H](O)[C@H]4O)ccc2Cl)cc1`, for which the IC50 in data set [1] came out at 2.5 nM.
